Screens as filed in PubChem BioAssay.
m5-HT2A agonist: agonists of mouse serotonin 5-HT2A receptor (HTR2A); P35363; CHO-K1 mHTR2A beta-arrestin complementation, luminescence; percent of 30 µM serotonin response; activation, % at 7.6 µM; hit rate 0.66% among 360,000; AID 624169;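 active = activation above a run cutoff, the mean activation of all tested compounds plus 3 SD, cut at about 14% in these data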;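 note: 0% = plate median of compound wells and 100% = 30 µM serotonin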
Target sequence (P35363 whole entry, looked up): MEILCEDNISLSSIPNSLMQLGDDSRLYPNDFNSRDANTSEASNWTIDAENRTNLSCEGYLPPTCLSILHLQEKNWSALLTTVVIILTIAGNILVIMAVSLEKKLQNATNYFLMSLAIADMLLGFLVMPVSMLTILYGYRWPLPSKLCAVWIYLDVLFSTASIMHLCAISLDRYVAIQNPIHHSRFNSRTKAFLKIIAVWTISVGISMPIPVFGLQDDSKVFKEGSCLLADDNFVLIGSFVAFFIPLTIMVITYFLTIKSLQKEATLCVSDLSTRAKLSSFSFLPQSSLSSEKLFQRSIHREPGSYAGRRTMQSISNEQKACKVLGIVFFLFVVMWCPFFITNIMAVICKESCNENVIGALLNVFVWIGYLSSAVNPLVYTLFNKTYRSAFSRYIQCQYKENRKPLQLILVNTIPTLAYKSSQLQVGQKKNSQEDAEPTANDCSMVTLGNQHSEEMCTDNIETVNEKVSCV
MC4R antagonist: blocks human MC4R cAMP signaling. MC4R-expressing cells, MTII-stimulated cAMP, LANCE TR-FRET. hit rate 0.48% among 360,000. inhibition, % at 6.5 µM. AID 540295;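 active = inhibition above its plate's cutoff, the mean of tested wells on that plate plus 3 SD, cut at about 29% in these data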;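 note: 0% = Melanotan II alone and 100% = Melanotan II plus saturating MCL0020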
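system = U2OS cells with stable human MC4R expression | also added = Melanotan II challenge after compound preincubation | dosing = one concentration, 6.5 µM nominal | incubation = compound 30 min, challenge 1 h, detection 1 h | measured by = TR-FRET with Eu-cAMP and labeled anti-cAMP, 671 nm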
TAAR1 antagonist: human TAAR1 antagonism | inhibition, % at 3 µM | CHO RD-HGA16 TAAR1, Fluo-8 calcium fluorescence, antagonist | hit rate 1.5% among 360,000;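 active = inhibition above a per-plate cutoff, the mean inhibition of test compounds on that plate plus 3 SD, cut at about 49% in these data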;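 note: 0% = DMSO plus EC80 beta-PEA response and 100% = DMSO alone without agonist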
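System: RD-HGA16 CHO cells with stable hTAAR1 and Gα16 | Probe or stimulus: EC80 β-phenethylamine stimulus | Dosing: 3 µM, single point | Times: Dye loading 75 min at 37 °C, then 30 min room temperature | Measured by: Fluo-8 calcium-sensitive fluorescence | Read-out basis: % inhibition of agonist calcium response | Replicates: n of 1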
TAAR1 agonist: human TAAR1 agonism; CHO RD-HGA16 TAAR1, Fluo-8 calcium fluorescence; vehicle wells 0%, saturating PEA agonist 100%; activation, % at 3 µM; hit rate 0.99% among 360,000; AID 624467;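 active = activation above the mean activation of all test compounds in the run plus 3 SD, cut at about 38% in these data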
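Test system: RD-HGA16 (CHO) cells co-expressing Gα16 and hTAAR1 | Doses: Single dose, 3 µM | Schedule: 17-24 h seeding, 75 min 37 °C dye, 30 min RT | Evaluation: % activation from peak over basal fluorescence ratio, DMSO-to-PEA scaled | Technique: Kinetic Fluo-8 calcium fluorescence | Benchmarks: Low control DMSO, high control PEA (EC100)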
Beta2AR agonist: human beta-2 adrenergic receptor agonism by FAP | Am2.2-beta2AR cells, FAP receptor internalization, flow cytometry | AID 504454 | response, % (concentration not given with the values) | hit rate 0.43% among 340,000 | P07550;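 active = response above a set limit, near 3 SD of response in nonfluorescent compounds, cut at about 42% in these data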
MC4R barr agon: activates human MC4R beta-arrestin recruitment; P32245; AID 540308; hit rate 0.98% among 360,000; U2OS MC4R beta-arrestin complementation, luminescence; percent of melanotan II response, DMSO zero; activation, % at 8.9 µM;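 active = activation above a per-plate cutoff, the mean activation of sample wells on that plate plus 3 SD, cut at about 8% in these data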
Starred values were filed as active, the others as inactive; . = no result shown; ! = not active in a repeat. In the library only some 4.3% were active in any assay of this set; here they are far more common.

SMILES	m5-HT2A agonist	MC4R antagonist	TAAR1 antagonist	TAAR1 agonist	Beta2AR agonist	MC4R barr agon
CCOC(=O)C1(Cc2cccc(OC)c2)CCN(C/C=C/c2ccc(OC)cc2)CC1	-9	-2	17	20	-11	2
CC(=O)Nc1ccc(Nc2cc(C)nc3c(-c4ccccc4)cnn23)cc1	-2	11	49*	41*	-1	-1
COc1ccc(CNC(=O)CC2C(=O)NCCN2C2Cc3ccccc3C2)cc1 (configuration not stated)	-3	2	-12	20	-3	0
Cc1cc(C)c(C(=O)COC(=O)c2cc([N+](=O)[O-])ccc2N2CCOCC2)cc1C	0	-2	6	3	-7	-3
CSc1snnc1-c1ccccc1	-2	2	-6	2	2	-2
C[C@H](CO)N1C[C@H](C)[C@H](CN(C)C(=O)Nc2ccc(F)cc2)Oc2c(NC(=O)c3ccc(-c4nccs4)cc3)cccc2C1=O	9	8	54*	21	-3	1
CCCOc1c(Br)cc(C(=O)OCc2cc(=O)n3ccsc3n2)cc1OC	2	2	-4	4	-4	-1
C=CCn1c2ccccc2c2nnc(SCN3C(=O)c4ccccc4C3=O)nc21	-3	-3	51*	16	9	-2
COc1cccc(-c2cc(C(=O)N3CC4(C)CC3CC(C)(C)C4)no2)c1 (configuration not stated)	-1	1	-8	22	-4	1
OC[C@@H]1CN(Cc2cccnc2)C[C@H](n2cnc3c(NC4CCCC4)ncnc32)O1	8	2	10	0	.	-1
CC1(C)CC(NC(=O)COc2ccc3ccc(=O)oc3c2)CC(C)(C)N1	1	0	-1	1	4	-4
CCOC(=O)N1CCN(C(=O)CSCC(=O)Nc2nc(-c3ccc(-c4ccccc4)cc3)cs2)CC1	0	26	70*	8	31	4
CCOC(=O)CSc1nnc(CCCCCN2C(=O)c3cccc4cccc(c34)C2=O)o1	6	-39	-15	0	3	2
Cc1cccc2c1NC(=O)C2(c1ccc(O)cc1)c1ccc(O)cc1	6	-18	2	10	19	87*
CCc1ccc(OCCCC(=O)NCc2ccco2)cc1	2	15	-17	-1	-1	1
COc1ccc(C2=NS(=O)(=O)N(C)C(C(=O)Nc3ccc(C(C)=O)cc3)=C2)cc1OC	-4	0	53*	12	14	-2
CC(Oc1cccc(Cl)c1)C(=O)Nc1ccc(S(=O)(=O)N(C)C2CCN(C)CC2)cc1 (configuration not stated)	-7	-5	11	42*	9	1
COc1ccc(O)c(/C=N/Nc2nc3ccccc3[nH]2)c1	-3	12	12	42*	-1	-3
O=C(Nc1ccn(Cc2ccccc2F)n1)c1ccc(COc2cc(Cl)ccc2Cl)o1	-6	2	18	4	-10	6
COc1cc(/C=C2/C(=O)ON=C2c2ccccc2)ccc1O	1	1	20	5	42*	-1
CCOc1ccccc1CNS(=O)(=O)c1ccc(-c2cnc(C3CC3)o2)cc1	-2	-16	58*	4	17	-4
Cc1cc(Cl)cc(C)c1OCCOCCNCc1ccccc1	-6	0	-1	15	8	4
CCC/C(=C1/c2ccccc2C(=O)N1c1ccccc1)c1ccc2[nH]ccc2c1	-7	-2	58*	0	-7	-1
CCOC(=O)c1c(C)[nH]c(C(=O)CN(C)CC(=O)Nc2ccccc2Cl)c1C	0	-1	12	1	3	-1
O=C(COc1ccccc1)NCc1ccco1	0	7	-10	2	3	0
SMILES	m5-HT2A agonist	MC4R antagonist	TAAR1 antagonist	TAAR1 agonist	Beta2AR agonist	MC4R barr agon
CCOC(=O)C1CCCN(C(=S)Nc2ccc(OC)cc2)C1 (configuration not stated)	1	0	33	44*	-8	-2
COc1cc(-c2coc3c(C(=O)NCc4ccc(OC)c(OC)c4)cccc23)ccc1O	0	4	66*	12	.	-1
COC(=O)Cc1coc2cc(OC)ccc12	-1	-2	4	8	-4	-1
CCCCC(=O)N/N=C/c1ccc(Sc2cccc3cccnc23)o1	-4	-4	-4	-1	49*	-3
CCCCCCCNC(=O)C1(CC2CC(c3ccc(Cl)cc3)=NO2)CCN(C(=O)C2(C)CC2)CC1 (configuration not stated)	1	-2	.	.	14	3
O=C(O)c1ccccc1N=Nc1ccc(O)cc1	19*	-10	-6	2	-1	-2
CC1(C)Oc2c(ccc(O)c2CN2CCOCC2)C2=C1CCCC2	-2	11	-21	0	-1	3
CC(=O)c1cccc(NC(=O)Nc2ccc3c(c2)N(C)C(=O)CS3)c1	-7	5	66*	27	14	-2
COc1ccc(-c2cccc(NC(=O)c3cccs3)c2)nn1	12	5	22	6	2	-2
O=C(CSc1nc(-c2ccco2)cc(C(F)(F)F)n1)Nc1ccccc1C(F)(F)F	-2	-14	-14	0	2	9.4*
C[C@@H]1CN([C@@H](C)CO)C(=O)CCCn2nncc2CO[C@@H]1CN(C)C(=O)Nc1ccnc(N2CCOCC2)c1	5	-4	6	2	.	-1
COc1ccc(COc2cc(-c3cccc(OC)c3)nc3ccc(NC(=O)c4ccc(OC)cc4)cc23)cc1	-3	-3	61*	10	-1	-1
COc1cc(/C=C2\SC(=S)N(CCC(=O)Nc3ccccc3)C2=O)cc(OC)c1OC	2	8	32	6	3	-1
S=C(N/N=C/c1ccc(Cl)c(Cl)c1)Nc1ccccc1Cl	-1	-6	-6	-1	-7	9.3*
CCCCNc1c(-c2ccc(Sc3ccc(OC)cc3)cc2)nc2cc(C)ccn12	-16	24	24	6	12	-1
Cc1ccccc1OCCn1cnc2cc([N+](=O)[O-])ccc2c1=O	-1	10	49*	11	11	2
O=C(CCSc1nnc(-c2ccco2)o1)Nc1ccc(Cl)cc1	0	-1	-19	41*	-4	-2
O=[N+]([O-])c1cccc(-c2nc(-c3cccs3)c(-c3cccs3)[nH]2)c1	0	7	58*	5	-4	4
CNC(=O)CC12CC3CC(CC(C3)C1)C2	-2	9	-1	-1	-9	-3
CC(CC12CC3CC(CC(C3)C1)C2)NCc1ccccc1O (configuration not stated)	5	3	1	39*	32	3
CCC(=O)NCCc1cc2cc(C)c(C)cc2[nH]c1=O	12	2	20	2	8	-1
CCn1nc(C(=O)Nc2ccc(C)c(C)c2)c(Cl)c1Cl	1	3	-11	9	4	8.7*
CN(CC(=O)Nc1cccc(F)c1)C(=O)CN1C(=O)C2CCCCC2C1=O (configuration not stated)	-6	2	-17	2	-13	-1
CCC(C)Sc1cccc(-c2nc3cc(C)ccn3c2NCc2ccccc2)c1 (configuration not stated)	-14	16	77*!	6	9	-2
